From ChEMBL document CHEMBL1143835, “Antipropionibacterial activity of BAL19403, a novel macrolide antibiotic” (2007)
In brackets after ≈: the same amount, converted by molar mass.

What was measured:
[1] = test system: Propionibacterium granulosum; assay: Antibacterial activity against drug-resistant Propionibacterium granulosum NCTC-11865 after 48 hrs by broth microdilution method; type: functional; conditions: Cutibacterium granulosum, NCTC-11865, 48 h
In short: (§1)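 Broth microdilution MIC in Wilkins-Chalgren broth without lysed horse blood, following CLSI anaerobe guidelines. Plates were held in anaerobic jars with atmosphere generators (O2 <0.1% by 2.5 h, CO2 >15% by 24 h) at 35 to 37°C for 48 h. Growth was read with an illuminated plate reader and magnifying mirror.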

[2] = test system: Cutibacterium acnes; assay: Antibacterial activity against drug-resistant Propionibacterium acnes P429:1 (SC) after 48 hrs by broth microdilution method; type: functional; in short: as §1
[3] = test system: Cutibacterium acnes; assay: Antibacterial activity against drug-resistant Propionibacterium acnes SW3CD after 48 hrs by broth microdilution method; type: functional; in short: as §1
[4] = test system: Cutibacterium acnes; assay: Antibacterial activity against drug-resistant Propionibacterium acnes D-04/97 after 48 hrs by broth microdilution method; type: functional; in short: as §1
[5] = test system: Cutibacterium acnes; assay: Antibacterial activity against drug-resistant Propionibacterium acnes P95 after 48 hrs by broth microdilution method; type: functional; in short: as §1
[6] = test system: Propionibacterium granulosum; assay: Antibacterial activity against drug-resistant Propionibacterium granulosum QK6/92 after 48 hrs by broth microdilution method
[7] = test system: Cutibacterium acnes; assay: Antibacterial activity against drug-resistant Propionibacterium acnes SW101T after 48 hrs by broth microdilution method; type: functional; in short: as §1
[8] = test system: Cutibacterium acnes; assay: MBC/MIC ratio of Propionibacterium acnes EG7NS; type: functional
In short: (§2)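 MIC by CLSI broth microdilution in Wilkins-Chalgren broth in anaerobic jars (O2 <0.1%, CO2 >15%), read after 48 h at 35–37°C on an illuminated plate reader. For MBC, samples were plated onto Wilkins-Chalgren agar and incubated anaerobically for 72 h at 35–37°C before growth was scored.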

[9] = test system: Staphylococcus aureus; assay: Antibacterial activity against borderline oxacillin-resistant Staphylococcus aureus after 20 to 24 hrs by broth microdilution method
[10] = test system: Cutibacterium acnes; assay: Antibacterial activity against drug-resistant Propionibacterium acnes SW54EA after 48 hrs by broth microdilution method; type: functional; in short: as §1
[11] = test system: Cutibacterium acnes; assay: Antibacterial activity against drug-resistant Propionibacterium acnes P:413 after 48 hrs by broth microdilution method; type: functional; in short: as §1
[12] = test system: Staphylococcus aureus; assay: Antibacterial activity against methicillin-susceptible Staphylococcus aureus after 48 hrs by broth microdilution method; type: functional
[13] = test system: Cutibacterium acnes; assay: Antibacterial activity against drug-resistant Propionibacterium acnes GE4E after 48 hrs by broth microdilution method; type: functional; in short: as §1
[14] = test system: Cutibacterium acnes; assay: Antibacterial activity against drug-resistant Propionibacterium acnes EG7NS after 72 hrs; type: functional
In short: (§3)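 MBC for P. acnes followed MIC assays by standard methodology. Samples were plated on Wilkins-Chalgren agar, incubated anaerobically in GENbox jars at 35 to 37°C, and examined for growth after 72 h.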

[15] = test system: Cutibacterium acnes; assay: Antibacterial activity against drug-resistant Propionibacterium acnes P425:1 after 48 hrs by broth microdilution method; type: functional; in short: as §1
[16] = Antibacterial activity against Streptococcus dysgalactiae subsp. dysgalactiae after 48 hrs by broth microdilution method; type: functional
[17] = test system: Streptococcus equi subsp. zooepidemicus; assay: Antibacterial activity against Streptococcus equi subsp. zooepidemicus after 48 hrs by broth microdilution method; type: functional
[18] = test system: Corynebacterium amycolatum; assay: Antibacterial activity against Corynebacterium amycolatum after 48 hrs by broth microdilution method; type: functional
In short: (§4)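 Broth microdilution per CLSI in cation-adjusted Mueller-Hinton broth supplemented with 0.5% (vol/vol) Tween 80. Plates incubated at 35°C in ambient air for 44 to 48 h, then read visually. MICs in μg/ml; a geometric mean MIC was calculated across the corynebacterial strains.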

[19] = test system: Cutibacterium acnes; assay: Antibacterial activity against drug-resistant Propionibacterium acnes SP64E after 48 hrs by broth microdilution method; type: functional; in short: as §1
[20] = test system: Cutibacterium acnes; assay: Antibacterial activity against drug-resistant Propionibacterium acnes P401:5 after 48 hrs by broth microdilution method; type: functional; in short: as §1
[21] = test system: Corynebacterium minutissimum; assay: Antibacterial activity against Corynebacterium minutissimum after 48 hrs by broth microdilution method; type: functional; in short: as §4
[22] = test system: Staphylococcus aureus; assay: Antibacterial activity against methicillin-resistant Staphylococcus aureus after 20 to 24 hrs by broth microdilution method
[23] = test system: Cutibacterium acnes; assay: Antibacterial activity against drug-resistant Propionibacterium acnes SW101CDA after 48 hrs by broth microdilution method; type: functional; in short: as §1
[24] = test system: Cutibacterium acnes; assay: Antibacterial activity against drug-resistant Propionibacterium acnes EG13NS after 48 hrs by broth microdilution method; type: functional; in short: as §1
[25] = test system: Cutibacterium acnes; assay: Antibacterial activity against drug-resistant Propionibacterium acnes FG7E after 48 hrs by broth microdilution method; type: functional; in short: as §1
[26] = test system: Corynebacterium jeikeium; assay: Antibacterial activity against Corynebacterium jeikeium after 48 hrs by broth microdilution method; type: functional; in short: as §4
[27] = test system: Cutibacterium acnes; assay: Antibacterial activity against drug-resistant Propionibacterium acnes EG7NS after 48 hrs by broth microdilution method; type: functional; in short: as §1
[28] = test system: Cutibacterium acnes; assay: Antibacterial activity against drug-resistant Propionibacterium acnes P322:2 after 48 hrs by broth microdilution method; type: functional; in short: as §1
[29] = test system: Cutibacterium acnes; assay: MBC/MIC ratio of Propionibacterium acnes SW3CD; type: functional; in short: as §2
[30] = test system: Cutibacterium acnes; assay: Antibacterial activity against drug-resistant Propionibacterium acnes SW11 after 48 hrs by broth microdilution method; type: functional; in short: as §1
[31] = test system: Cutibacterium acnes; assay: Antibacterial activity against drug-resistant Propionibacterium acnes SW10 after 48 hrs by broth microdilution method; type: functional; in short: as §1
[32] = test system: Cutibacterium acnes; assay: Antibacterial activity against drug-resistant Propionibacterium acnes SW26 after 48 hrs by broth microdilution method; type: functional; in short: as §1
[33] = test system: Cutibacterium acnes; assay: Antibacterial activity against drug-resistant Propionibacterium acnes P429:1 (BC) after 48 hrs by broth microdilution method; type: functional; in short: as §1
[34] = test system: Cutibacterium acnes; assay: Antibacterial activity against drug-resistant Propionibacterium acnes SW16 after 48 hrs by broth microdilution method; type: functional; in short: as §1
[35] = test system: Cutibacterium acnes; assay: Antibacterial activity against drug-resistant Propionibacterium acnes EG3NS after 48 hrs by broth microdilution method; type: functional; in short: as §1
[36] = test system: Cutibacterium acnes; assay: Antibacterial activity against drug-resistant Propionibacterium acnes OK8/97 after 48 hrs by broth microdilution method; type: functional; in short: as §1
[37] = test system: Cutibacterium acnes; assay: Antibacterial activity against drug-resistant Propionibacterium acnes SW17 after 48 hrs by broth microdilution method; type: functional; in short: as §1
[38] = test system: Cutibacterium acnes; assay: Antibacterial activity against drug-resistant Propionibacterium acnes P95 after 72 hrs; type: functional; in short: as §3
[39] = test system: Streptococcus pyogenes; assay: Antibacterial activity against Streptococcus pyogenes after 20 to 24 hrs by broth microdilution method
[40] = test system: Cutibacterium acnes; assay: MBC/MIC ratio of Propionibacterium acnes P95; type: functional; in short: as §2
[41] = test system: Staphylococcus epidermidis; assay: Antibacterial activity against Staphylococcus epidermidis after 48 hrs by broth microdilution method; type: functional
[42] = test system: Cutibacterium acnes; assay: Antibacterial activity against drug-resistant Propionibacterium acnes SW3CD after 72 hrs; type: functional; in short: as §3
[43] = test system: Corynebacterium diphtheriae; assay: Antibacterial activity against Corynebacterium diphtheriae after 48 hrs by broth microdilution method; type: functional; in short: as §4
[44] = test system: Cutibacterium acnes; assay: Antibacterial activity against drug-resistant Propionibacterium acnes GE46EB after 48 hrs by broth microdilution method; type: functional; in short: as §1
[45] = test system: Cutibacterium acnes; assay: MBC/MIC ratio of Propionibacterium acnes GE4E; type: functional; in short: as §2
[46] = test system: Cutibacterium acnes; assay: Antibacterial activity against drug-resistant Propionibacterium acnes SW101T after 72 hrs; type: functional; in short: as §3
[47] = test system: Cutibacterium acnes; assay: Antibacterial activity against drug-resistant Propionibacterium acnes GE4E after 72 hrs; type: functional; in short: as §3
[48] = test system: Cutibacterium acnes; assay: MBC/MIC ratio of Propionibacterium acnes SW101T; type: functional; in short: as §2

CC[C@H]1OC(=O)[C@H](C)[C@@H](O[C@H]2C[C@@](C)(OC)[C@@H](O)[C@H](C)O2)[C@H](C)[C@@H](O[C@@H]2O[C@H](C)C[C@H](N(C)C)[C@H]2O)[C@](C)(O)C[C@@H](C)C(=O)[C@H](C)[C@@H](O)[C@]1(C)O [ERYTHROMYCIN]
MIC [1]: 0.125 µg/mL (≈ 0.17 µM)
MIC [2]: 4 µg/mL (≈ 5.45 µM)
MIC [3]: ≤ 0.06 µg/mL
MIC [4]: ≤ 0.06 µg/mL
MIC [5]: 4 µg/mL (≈ 5.45 µM)
MIC [6]: 0.5 µg/mL (≈ 0.681 µM)
MIC [7]: > 512 µg/mL
Ratio [8]: >=533
MIC [9]: 3.26 µg/mL (≈ 4.44 µM)
MIC [10]: > 512 µg/mL
MIC [11]: ≤ 0.06 µg/mL
MIC [12]: 3.26 µg/mL (≈ 4.44 µM)
MIC [13]: > 512 µg/mL
MBC [14]: > 32 µg/mL
MIC [15]: > 512 µg/mL
MIC [16]: 0.09 µg/mL (≈ 0.123 µM)
MIC [17]: 0.14 µg/mL (≈ 0.191 µM)
MIC [18]: 1.47 µg/mL (≈ 2 µM)
MIC [19]: > 512 µg/mL
MIC [20]: 2 µg/mL (≈ 2.73 µM)
MIC [21]: 1.47 µg/mL (≈ 2 µM)
MIC [22]: 3.26 µg/mL (≈ 4.44 µM)
MIC [23]: > 512 µg/mL
MIC [24]: ≤ 0.06 µg/mL
MIC [25]: > 512 µg/mL
MIC [26]: 1.47 µg/mL (≈ 2 µM)
MIC [27]: ≤ 0.06 µg/mL
MIC [28]: > 512 µg/mL
Ratio [29]: >=2
MIC [30]: 0.125 µg/mL (≈ 0.17 µM)
MIC [31]: ≤ 0.06 µg/mL
MIC [32]: ≤ 0.06 µg/mL
MIC [33]: 2 µg/mL (≈ 2.73 µM)
MIC [34]: ≤ 0.06 µg/mL
MIC [35]: ≤ 0.06 µg/mL
MIC [36]: 0.125 µg/mL (≈ 0.17 µM)
MIC [37]: ≤ 0.06 µg/mL
MBC [38]: > 32 µg/mL
MIC [39]: 0.32 µg/mL (≈ 0.436 µM)
Ratio [40]: >8
MIC [41]: 3 µg/mL (≈ 4.09 µM)
MBC [42]: 0.125 µg/mL (≈ 0.17 µM)
MIC [43]: 1.47 µg/mL (≈ 2 µM)
MIC [44]: > 512 µg/mL

CC[C@H]1OC(=O)[C@H](C)[C@@H](O[C@H]2C[C@@](C)(OC)[C@@H](O)[C@H](C)O2)[C@H](C)[C@@H](O[C@@H]2O[C@H](C)C[C@H](N(C)C)[C@H]2O)[C@](C)(OC)C[C@@H](C)C(=O)[C@H](C)[C@H]2[C@H](SCCn3cnc4cccnc43)C(=O)O[C@@]21C
Ratio [45]: >=2
MIC [1]: ≤ 0.06 µg/mL
MBC [46]: > 32 µg/mL
MIC [2]: ≤ 0.06 µg/mL
MIC [3]: ≤ 0.06 µg/mL
MIC [4]: ≤ 0.06 µg/mL
MIC [5]: ≤ 0.06 µg/mL
MIC [6]: 0.125 µg/mL (≈ 0.132 µM)
MIC [7]: 4 µg/mL (≈ 4.21 µM)
MIC [9]: 4.32 µg/mL (≈ 4.55 µM)
MIC [10]: 0.5 µg/mL (≈ 0.527 µM)
MIC [11]: ≤ 0.06 µg/mL
MBC [47]: ≥ 256 µg/mL
MIC [12]: 4.32 µg/mL (≈ 4.55 µM)
MIC [13]: 128 µg/mL (≈ 135 µM)
Ratio [48]: >8
MBC [14]: ≤ 0.06 µg/mL
MIC [15]: 4 µg/mL (≈ 4.21 µM)
MIC [16]: 0.12 µg/mL (≈ 0.126 µM)
MIC [17]: 0.08 µg/mL (≈ 0.0843 µM)
MIC [18]: 0.88 µg/mL (≈ 0.927 µM)
MIC [19]: ≥ 256 µg/mL
MIC [20]: ≤ 0.06 µg/mL
MIC [21]: 0.88 µg/mL (≈ 0.927 µM)
MIC [22]: 4.32 µg/mL (≈ 4.55 µM)
MIC [23]: 64 µg/mL (≈ 67.4 µM)
MIC [24]: ≤ 0.06 µg/mL
MIC [25]: 0.5 µg/mL (≈ 0.527 µM)
MIC [26]: 0.88 µg/mL (≈ 0.927 µM)
MIC [27]: ≤ 0.06 µg/mL
MIC [28]: 0.25 µg/mL (≈ 0.263 µM)
MIC [30]: ≤ 0.06 µg/mL
MIC [31]: ≤ 0.06 µg/mL
MIC [32]: ≤ 0.06 µg/mL
MIC [33]: 0.5 µg/mL (≈ 0.527 µM)
MIC [34]: ≤ 0.06 µg/mL
MIC [35]: ≤ 0.06 µg/mL
MIC [36]: ≤ 0.06 µg/mL
MIC [37]: ≤ 0.06 µg/mL
MBC [38]: ≤ 0.06 µg/mL
MIC [39]: 0.19 µg/mL (≈ 0.2 µM)
MIC [41]: 4.24 µg/mL (≈ 4.47 µM)
MBC [42]: ≤ 0.06 µg/mL
MIC [43]: 0.88 µg/mL (≈ 0.927 µM)
MIC [44]: 256 µg/mL (≈ 270 µM)
